# Apaf-1 inh = inhibitors of human Apaf-1 apoptosome, primary screen, biochemical, DEVD-Rh110 fluorescence, uHTS; actives 0.71% (n = 330,000); reconstituted apoptosome caspase-3 activity; Apoptotic protease-activating factor 1 (Homo sapiens), O14727; inhibition, % at 20 µM; active = inhibition of at least 40% at 20 µM;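 also: plate controls were DMSO wells for no effect and DEVD-CHO caspase inhibitor wells for full effect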
#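 detection = Rh110 fluorescence intensity | test system = biochemical Apaf-1 apoptosome reconstitution | also added = cytochrome c and DEVD-Rh110 substrate | schedule = 30 min plus 50 min, RT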
# PAFAH1B3 inh = PAFAH1B3 enzyme inhibitors, primary screen, biochemical, fluorescence polarization, human; recombinant PAFAH1B3, FP-rhodamine probe; actives 0.28% (n = 340,000); inhibition, % at 3.39 µM; Platelet-activating factor acetylhydrolase IB subunit alpha1 (Homo sapiens), Q15102;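 active = inhibition above the screen-wide average of all tested compounds plus 3 SD, cut at about 25% in these data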;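 also: 0% = enzyme with DMSO only and 100% = wells lacking PAFAH1B3 protein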
# Target sequence (Q15102 whole entry, looked up): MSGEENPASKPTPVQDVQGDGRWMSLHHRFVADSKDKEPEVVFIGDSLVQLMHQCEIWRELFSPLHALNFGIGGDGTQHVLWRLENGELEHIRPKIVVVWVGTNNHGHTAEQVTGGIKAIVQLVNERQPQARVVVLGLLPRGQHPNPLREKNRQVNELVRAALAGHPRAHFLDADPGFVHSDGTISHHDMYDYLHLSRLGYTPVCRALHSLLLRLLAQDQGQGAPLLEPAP
# PAFAH2 FP inh = PAFAH2 enzyme inhibitors, primary screen, biochemical, fluorescence polarization, human. Platelet-activating factor acetylhydrolase 2, cytoplasmic (Homo sapiens), Q99487. recombinant PAFAH2, FP-rhodamine activity probe. actives 0.99% (n = 340,000). inhibition, % at 3.39 µM;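 active = inhibition above the mean over all tested compounds plus 3 SD, cut at about 30% in these data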;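 also: inhibitors block probe labeling of enzyme so polarization drops; 0% = enzyme with DMSO and 100% = wells lacking PAFAH2 protein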
# TDP2 absorb = human TDP2 enzyme inhibitors, primary screen, biochemical, epi absorbance, recombinant enzyme | AID 720702, 2013 | actives 0.34% (n = 370,000) | inhibition, % at 12.8 µM | Tyrosyl-DNA phosphodiesterase 2 (Homo sapiens), O95551 | T5PNP hydrolysis, p-nitrophenol absorbance 415 nm;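 active = inhibition above the mean of all tested compounds plus 3 SD, set per campaign, cut at about 25% in these data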;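 also: 0% = DMSO with enzyme and 100% = buffer with substrate but no TDP2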
# Target sequence (O95551 whole entry, looked up): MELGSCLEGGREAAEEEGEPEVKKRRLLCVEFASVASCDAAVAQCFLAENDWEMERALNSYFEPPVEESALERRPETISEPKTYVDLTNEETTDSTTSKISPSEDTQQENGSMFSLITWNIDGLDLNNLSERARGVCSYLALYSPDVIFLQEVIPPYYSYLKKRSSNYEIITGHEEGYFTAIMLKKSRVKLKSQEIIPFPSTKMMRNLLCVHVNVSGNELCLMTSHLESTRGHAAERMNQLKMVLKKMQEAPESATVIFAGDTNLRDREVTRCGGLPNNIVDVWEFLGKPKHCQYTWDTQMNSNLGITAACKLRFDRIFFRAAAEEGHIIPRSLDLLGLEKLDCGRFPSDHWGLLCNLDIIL
#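 System: recombinant human TDP2 / Amount: 120 nM TDP2 per well / Also added: 5 mM T5PNP chromogenic substrate / Doses: 12.8 µM single point, 1% DMSO / Incubation: 2 h at 37 °C / Detection: p-Nitrophenol epi absorbance / Evaluation: % inhibition relative to enzyme-containing and enzyme-free wells / Repeats: singlicate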
# PAFAH1B2 inh = PAFAH1B2 enzyme inhibitors, primary screen, biochemical, fluorescence polarization, human | Platelet-activating factor acetylhydrolase IB subunit alpha2 (Homo sapiens), P68402 | inhibition, % at 3.39 µM | actives 1.2% (n = 340,000) | recombinant PAFAH1B2, FP-rhodamine activity probe;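 active = inhibition above the mean of all tested compounds plus 3 SD, cut at about 24% in these data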;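 also: 0% = enzyme with DMSO and 100% = wells lacking PAFAH1B2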
# Apaf-1 inh conf = Apaf-1 inhibitors, single-dose retest, confirmation, biochemical, fluorescence, DEVD-Rh110, 20 µM; reconstituted apoptosome, caspase-3 DEVD-Rh110 fluorescence; inhibition, % at 20 µM; shares compounds with Apaf-1 inh; AID 504614, 2011; actives 25% (n = 1,800);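 active = mean inhibition of at least 40% at 20 µM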;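 also: plate controls were DMSO wells for no effect and DEVD-CHO caspase inhibitor control wells for full effect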
# Rh110 interf inh = Rh110 fluorescence interference by putative Apaf-1 inhibitors, confirmation, artefact control for Apaf-1 inhibitor project, biochemical, 20 µM; AID 504615, 2011; activation (fluorescence interference), % at 20 µM; 1,800 tested, under 10 active; quenched caspase reaction; shares compounds with Apaf-1 inh;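 active = signal rise of 40% or more at 20 µM, treated as a fluorescence artifact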
# Apaf1 inh interf = fluorescence interference of Apaf-1 inhibitor hits, dose response, artefact control for Apaf-1 inhibitor project | fluorescence interference counterscreen, Apaf-1 assay format | shares compounds with Apaf-1 inh | AID 588538, 2011 | 460 tested, under 10 active | IC50, µM; call rule not given here
# Active calls of the source: *; . = no result shown. An excerpt weighted towards active compounds, which were near 2.3% of everything screened.
SMILES,Apaf-1 inh,PAFAH1B3 inh,PAFAH2 FP inh,TDP2 absorb,PAFAH1B2 inh,Apaf-1 inh conf,Rh110 interf inh,others
CCCc1cc(=O)[nH]c(SCC(=O)N(C)Cc2ccccc2)n1,6.0,-0.8,5.8,-4.9,5.5,.,.,
Nc1[nH]c(C(=O)c2ccccc2)c(-c2ccccc2)c1C(=O)NCCc1c[nH]c2ccccc12,.,.,.,-0.2,.,.,.,
C#CCOCCOCCOCCNc1nc(N2CCN(C(=O)[C@H]([C@@H](C)CC)n3cc(CCCCN)nn3)CC2)nc(N2CCN(C(=O)[C@H]([C@@H](C)CC)n3cc(CCCN=C(N)N)nn3)CC2)n1,46.0*,1.5,-0.1,4.0,7.0,2.5,4.7,
CC(=O)N(Cc1ccc(F)cc1)C1=C(NCCc2ccccc2)C(=O)c2ccccc2C1=O,77.9*,21.1,7.8,7.7,16.9,75.7*,2.6,Apaf1 inh interf=>100
C=CC(=O)Nc1ccc(N(C)c2ccnc(Nc3ccc(N4CCN(C)CC4)cc3)n2)cc1,61.6*,1.9,4.6,-5.2,7.8,24.8,5.8,
CCc1cc(=O)oc2c(C)c(OCC(=O)N3CCC[C@@H]3C(=O)O)ccc12,-2.6,2.6,0.4,5.1,2.4,.,.,
CCCn1nc(C(=O)Nc2ccc(N3CCOCC3)cc2)c2ccccc2c1=O,5.2,6.7,5.9,-0.4,4.5,.,.,
COc1cccc2c1[C@@H]1CN(CCCCn3c(=O)[nH]c4c(sc5ncc(-c6ccccc6)nc54)c3=O)C[C@@H]1CO2,48.4*,5.5,10.5,3.9,-2.6,22.4,10.8,
C#CCOCCOCCOCCNc1nc(N2CCN(C(=O)[C@H]([C@@H](C)CC)n3cc(CCCCN)nn3)CC2)nc(N2CCN(C(=O)[C@H](Cc3ccc(O)cc3)n3cc(CCO)nn3)CC2)n1,.,.,.,-1.4,.,.,.,
COc1ccc([C@@]23CCN=C2c2[nH]c4ccccc4c2CCN3)c(N)c1,.,.,.,-3.5,.,.,.,
C=CCSc1nc(-c2ccccc2)c(C#N)c(=O)[nH]1,-16.3,4.2,-9.8,8.9,0.2,.,.,
O=C(Nc1ccc2ccccc2c1)NC1CCCCN(Cc2cccc(Cl)c2)C1=O (stereo not drawn),.,.,.,3.8,.,.,.,
COC(=O)c1ccccc1S(=O)(=O)N1CCC(C(=O)N2CCC2)CC1,55.4*,5.7,2.9,-14.5,6.8,27.3,-0.9,
O=C1Nc2ccc(S(=O)(=O)NCc3ccco3)c3cccc1c23,49.5*,12.0,9.0,-5.2,7.7,22.0,16.7,
CC(C)C(C#CC1CC1)NCc1ccc2c(c1)OCO2 (stereo not drawn),.,.,.,-9.4,.,.,.,
S=C(Nc1ccc(N2CCOCC2)cc1)Nc1ccc2nc(-c3ccco3)c(-c3ccco3)nc2c1,41.3*,14.3,7.2,14.1,3.2,26.0,8.8,
O=C1C(C2=C(O)c3ccccc3C2=O)=Nc2ccccc21,65.8*,55.3*,53.1*,13.6,20.1,99.1*,11.5,Apaf1 inh interf=>100
C[C@@H]1[C@@H](c2ccccc2)OC(O)([C@H](Cc2ccccc2)NC(=O)OC(C)(C)C)CN1C (stereo partly drawn),.,.,.,-1.7,.,.,.,
O=C(CN1CCCc2ccccc21)N/N=C/c1ccccc1,16.6,-1.6,-4.4,2.8,-3.8,.,.,
Cc1cccc(N2CCN(C(=O)c3ccc4nc(-c5ccco5)c(-c5ccco5)nc4c3)CC2C)c1 (stereo not drawn),60.1*,5.7,1.2,9.2,1.6,21.9,-1.4,
CC(=O)NC1CCCCN(C)C1=O (stereo not drawn),.,.,.,1.6,.,.,.,
CC(=O)CC[C@H]1CC[C@]2(CCCN(C(=O)C3CCCCC3)C2)O1,.,.,.,-3.5,.,.,.,
COC(=O)C1=C(C)N(CC2CC2)C(=NCc2cccc(C(F)(F)F)c2)N[C@H]1c1ccccc1,57.1*,10.6,1.8,.,2.4,13.6,12.1,
O=C(CCc1ccccc1-c1ccccc1CCNC(=O)c1ccccc1)NCc1ccccc1,.,.,.,-3.3,.,.,.,
CC(C)(C)OC(=O)C[C@@H]1C/C=C\C[C@@H](CC(=O)N(CCO)Cc2ccccc2)C(=O)NCCOC1=O,0.6,2.7,-7.1,9.1,-1.2,.,.,
SMILES,Apaf-1 inh,PAFAH1B3 inh,PAFAH2 FP inh,TDP2 absorb,PAFAH1B2 inh,Apaf-1 inh conf,Rh110 interf inh,others
COc1cc(C(=O)OCC(=O)Nc2ccccc2)cc2c1OCCO2,.,.,.,5.4,.,.,.,
CCN(CC)C(=O)O[C@H]1CC[C@@]23CCCN2C(=O)CCC[C@H]3[C@H]1C,.,.,.,-3.2,.,.,.,
O=[N+]([O-])c1cc(CN2CCN(c3cccc(C(F)(F)F)c3)CC2)c2cccnc2c1O,41.6*,.,.,-1.8,.,24.0,5.2,
S=C(Nc1ccc(Br)cc1)OCCN1CCCC12CCC(c1ccccc1)CC2 (stereo not drawn),.,.,.,-0.2,.,.,.,
O=C(O)CC(C(=O)O)N1C(=O)/C(=C/C=C/c2ccco2)SC1=S (stereo not drawn),85.4*,8.1,21.5,10.7,4.6,48.7*,1.2,Apaf1 inh interf=>100
COc1ccc(NS(=O)(=O)c2cc(C(=O)N3CCC3)ccc2C)cc1,47.5*,12.0,3.4,-3.4,8.3,12.8,3.5,
CS(=O)(=O)c1ccc(Cl)c(NC(=O)COC(=O)CCCN2C(=O)c3cccc4cccc(c34)C2=O)c1,11.7,4.2,12.9,10.4,-1.0,.,.,
Cc1ccc2cc(C(c3nnnn3Cc3ccccc3)N3CCc4ccccc43)c(=O)[nH]c2c1 (stereo not drawn),43.3*,18.5,9.3,12.3,2.1,18.3,4.3,
CC1CCC2(CC1)NC(=O)N(CC(=O)N1CCN(C(=O)c3ccco3)CC1)C2=O (stereo not drawn),7.9,7.9,0.5,0.1,-3.2,.,.,
COc1ccc(CNCC#CC2=CCCCC2)c(OC)c1,.,.,.,-3.8,.,.,.,
CC(C)C[C@H](NC(=O)c1ccc(Cl)cc1Cl)C(=O)N1CCC[C@H]1C(=O)NCc1ccccc1,.,.,.,-4.1,.,.,.,
Cc1ccc2[nH]c(=O)c(C(c3nnnn3CC3CCCO3)N3CCc4ccccc4C3)cc2c1 (stereo not drawn),66.0*,6.1,-1.8,0.5,4.8,17.3,9.4,
Nc1nccnc1C(=O)OCC(=O)C12CC3CC(CC(C3)C1)C2,5.7,5.4,28.0,1.4,22.0,.,.,
O=C1CCc2ccc(OCCCCN3CCN(c4cccc(Cl)c4Cl)CC3)cc2N1,42.6*,10.9,-0.8,-14.5,2.4,17.9,8.1,
C#CCOCCOCCOCCNc1nc(N2CCN(C(=O)[C@H](Cc3cc4ccccc4[nH]3)n3cc([C@@H](N)C(C)CC)nn3)CC2)nc(N2CCN(C(=O)[C@H](CCCCN)n3cc([C@@H](N)CC(C)C)nn3)CC2)n1 (stereo partly drawn),41.3*,.,.,.,.,6.9,6.9,
C#CCOCCOCCOCCNc1nc(N2CCN(C(=O)CCCCCCCCCCNC(=O)[C@H](CCCCN)n3cc(CCO)nn3)CC2)nc(N2CCN(C(=O)CCCCCCCCCCNC(=O)[C@@H]([C@H](C)O)n3cc(C)nn3)CC2)n1,59.2*,1.9,-12.7,.,-8.7,31.0,5.9,
C#CCOCCOCCOCCNc1nc(N2CCN(C(=O)CCCCCCCCCCNC(=O)[C@H](CCCCN)n3cc(CCO)nn3)CC2)nc(N2CCN(C(=O)CCCCCCCCCCNC(=O)[C@H](CCCCN)n3cc(CCO)nn3)CC2)n1,64.0*,-0.9,-8.7,.,-8.4,46.4*,0.6,Apaf1 inh interf=>100

# Compound activity from PubChem.
